In ChEMBL document CHEMBL1155054, “Synthesis, biological evaluation and molecular modelling of N-heterocyclic dipeptide aldehydes as selective calpain inhibitors” (Bioorg Med Chem, 2008):
Active and inactive are the calls of the source. The calls are words filed in the database; no cut-off is given here. Residues, ends and D or L forms follow the SMILES beside them. *: point of attachment. Cbz = O=C(OCc1ccccc1)*

Columns and labels:
[1] = Inhibition of ovine CAPN1; set-up: species or system Ovis aries
Outline: (§1)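 o-CAPN1 or o-CAPN2 partially purified from sheep lung by hydrophobic and ion-exchange chromatography, diluted in 20 mM MOPS, 2 mM EGTA, 2 mM EDTA, 0.5% β-mercaptoethanol pH 7.5. Substrate 0.0005% BODIPY-FL casein in 10 mM CaCl2; inhibitor in DMSO (2% total).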

[2] = Inhibition of ovine CAPN2; set-up: species or system Ovis aries; outline: as §1
[3] = biological target: T1, Calpain-2 catalytic subunit (Sus scrofa, UniProt P43367); experiment: Inhibition of pig CAPN2
T1 sequence (P43367 whole entry): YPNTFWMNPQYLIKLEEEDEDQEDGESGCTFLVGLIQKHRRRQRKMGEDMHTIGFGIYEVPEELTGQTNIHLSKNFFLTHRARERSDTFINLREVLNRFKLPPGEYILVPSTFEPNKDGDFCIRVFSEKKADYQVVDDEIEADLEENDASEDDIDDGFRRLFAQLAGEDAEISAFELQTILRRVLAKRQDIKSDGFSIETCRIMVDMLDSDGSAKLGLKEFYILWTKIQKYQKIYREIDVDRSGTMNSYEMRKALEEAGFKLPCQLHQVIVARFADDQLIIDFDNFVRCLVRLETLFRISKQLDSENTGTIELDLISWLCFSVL

[4] = biological target: T2, Calpain-1 catalytic subunit (Sus scrofa, UniProt P35750)
T2 sequence (P35750 whole entry): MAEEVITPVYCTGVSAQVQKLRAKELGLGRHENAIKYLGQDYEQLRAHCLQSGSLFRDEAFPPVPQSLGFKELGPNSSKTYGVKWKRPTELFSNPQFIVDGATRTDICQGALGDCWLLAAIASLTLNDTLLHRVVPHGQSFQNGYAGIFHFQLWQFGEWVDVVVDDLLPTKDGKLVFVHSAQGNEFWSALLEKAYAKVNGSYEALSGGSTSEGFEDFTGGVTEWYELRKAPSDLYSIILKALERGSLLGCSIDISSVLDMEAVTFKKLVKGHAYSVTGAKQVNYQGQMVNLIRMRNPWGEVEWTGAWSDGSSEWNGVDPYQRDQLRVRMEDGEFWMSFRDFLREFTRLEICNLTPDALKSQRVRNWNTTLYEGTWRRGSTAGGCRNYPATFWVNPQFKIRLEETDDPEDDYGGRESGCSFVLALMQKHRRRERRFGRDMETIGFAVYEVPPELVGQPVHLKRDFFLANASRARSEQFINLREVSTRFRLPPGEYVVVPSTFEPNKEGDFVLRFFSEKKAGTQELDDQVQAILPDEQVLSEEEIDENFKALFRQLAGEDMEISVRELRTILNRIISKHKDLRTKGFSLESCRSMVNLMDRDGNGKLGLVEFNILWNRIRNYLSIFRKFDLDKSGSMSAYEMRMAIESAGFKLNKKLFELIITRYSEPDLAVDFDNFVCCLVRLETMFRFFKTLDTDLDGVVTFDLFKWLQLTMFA

[5] = biological target: T3, Calpain-2 catalytic subunit (Homo sapiens, UniProt P17655); experiment: Inhibition of human CAPN2
T3 sequence (P17655 whole entry): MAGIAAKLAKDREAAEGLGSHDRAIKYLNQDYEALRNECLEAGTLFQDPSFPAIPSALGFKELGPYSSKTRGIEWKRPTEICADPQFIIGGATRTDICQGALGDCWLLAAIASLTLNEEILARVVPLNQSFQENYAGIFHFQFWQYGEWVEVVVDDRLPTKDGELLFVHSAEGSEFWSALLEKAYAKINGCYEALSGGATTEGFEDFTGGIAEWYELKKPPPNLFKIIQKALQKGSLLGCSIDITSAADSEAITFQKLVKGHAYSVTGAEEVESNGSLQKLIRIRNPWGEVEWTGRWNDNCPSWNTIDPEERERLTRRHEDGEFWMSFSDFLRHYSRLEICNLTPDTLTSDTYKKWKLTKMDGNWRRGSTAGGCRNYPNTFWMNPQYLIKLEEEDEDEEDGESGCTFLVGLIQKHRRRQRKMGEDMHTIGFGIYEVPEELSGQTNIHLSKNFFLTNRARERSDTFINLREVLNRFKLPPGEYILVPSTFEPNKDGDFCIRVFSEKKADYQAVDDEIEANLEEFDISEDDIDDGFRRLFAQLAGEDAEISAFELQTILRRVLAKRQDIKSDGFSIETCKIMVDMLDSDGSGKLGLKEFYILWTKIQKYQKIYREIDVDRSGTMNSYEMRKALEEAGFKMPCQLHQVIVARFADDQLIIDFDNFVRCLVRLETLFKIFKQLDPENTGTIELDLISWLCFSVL

Lens of camera-type eye = experiment: Protection against calcium-induced cataract in ovine lens assessed as reduction in loss of transparency at 10 uM after 44 hrs relative to control; type: functional, tissue-based; conditions: Ovis aries

Work on `CC(C)C[C@@H](C=O)NC(=O)[C@@H](NC(=O)c1ccc(C=O)o1)C(C)C` yielded an IC50 [1] of 0.96 µM and an IC50 [2] of 0.1 µM.

In the case of `CC(C)C[C@@H](C=O)NC(=O)[C@@H](NC(=O)c1ccc(C=O)s1)C(C)C`, the IC50 [1] is reported as 0.44 µM and the IC50 [2] is reported as 0.085 µM.

Work on `CC(C)C[C@@H](C=O)NC(=O)[C@@H](NS(=O)(=O)c1ccc(F)cc1)C(C)C` yielded an IC50 [3] of 0.078 µM and an IC50 [4] of 0.0075 µM.

Work on `CC(C)[C@H](NC(=O)OCc1ccccc1)C(=O)N[C@H](C=O)Cc1ccccc1` (Cbz-Val-Phe-aldehyde) yielded an IC50 [5] of 0.35 µM.

`CC(C)C[C@@H](C=O)NC(=O)[C@@H](NC(=O)c1ccc[nH]1)C(C)C` showed an IC50 [1] of 0.65 µM and an IC50 [2] of 0.315 µM.

For `Cc1ccc(C(=O)N[C@H](C(=O)N[C@H](C=O)CC(C)C)C(C)C)[nH]1`, the IC50 [1] was 0.34 µM and the IC50 [2] was 0.11 µM.

For `CC(C)C[C@@H](C=O)NC(=O)[C@@H](NC(=O)c1ccc(C=O)[nH]1)C(C)C`, the IC50 [1] was 0.29 µM, the IC50 [2] was 0.025 µM and the Activity (Lens of camera-type eye) was “Active”.

`CC(C)C[C@@H](C=O)NC(=O)[C@@H](NC(=O)c1ccco1)C(C)C` gave an IC50 [1] of 0.79 µM and an IC50 [2] of 0.135 µM.

In the case of `CC(C)C[C@@H](C=O)NC(=O)[C@@H](NC(=O)c1cc(C=O)c[nH]1)C(C)C`, the IC50 [1] is reported as 0.53 µM and the IC50 [2] is reported as 0.1 µM.

With `CC(C)C[C@@H](C=O)NC(=O)[C@@H](NC(=O)c1cccs1)C(C)C` the IC50 [1] was 0.68 µM and the IC50 [2] was 0.1 µM.

`CC(C)C[C@@H](C=O)NC(=O)[C@@H](NC(=O)c1ccc(C=O)n1C)C(C)C` gave an IC50 [1] of 0.15 µM and an IC50 [2] of 0.15 µM.

Compound `COC(=O)c1ccc(C(=O)N[C@H](C(=O)N[C@H](C=O)CC(C)C)C(C)C)[nH]1` has an IC50 [1] of 0.29 µM and an IC50 [2] of 0.14 µM.
